Measured values: ChEMBL document CHEMBL1157296, “Cytotoxic and antimicrobial benzophenones from the leaves of Tovomita longifolia” (2006)
In brackets after ≈: the same amount, converted by molar mass. Activity calls are given as the source filed them. The rule behind the calls is not given here.

Assays:
Format in all cases: functional
Klebsiella pneumoniae = assay: Antimicrobial activity against Klebsiella pneumoniae ATCC 10031
[1] = test system: Salmonella enterica subsp. enterica serovar Gallinarum; assay: Antimicrobial activity against Salmonella gallinarum ATCC 9184
[2] = test system: Mycolicibacterium smegmatis; assay: Antimicrobial activity against Mycobacterium smegmatis ATCC 607
Pseudomonas aeruginosa = assay: Antimicrobial activity against Pseudomonas aeruginosa ATCC 27853
Candida albicans = assay: Antimicrobial activity against Candida albicans ATCC 10231
Staphylococcus aureus = assay: Antimicrobial activity against Staphylococcus aureus ATCC 6538
Escherichia coli = assay: Antimicrobial activity against Escherichia coli ATCC 9637
MCF7 = assay: Cytotoxicity against human MCF7 cells
Outline: (§1)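 Human cancer cell lines of breast (MCF-7), CNS (SF-268) and lung (H-460) origin were tested by the Monks et al. method. All three lines were used throughout to monitor fractions and isolated compounds.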

SF-268 = assay: Cytotoxicity against human SF268 cells; outline: as §1
NCI-H460 = assay: Cytotoxicity against human H460 cells; outline: as §1

| Compound | MIC (Klebsiella pneumoniae) [mg/L] | MIC [1] [mg/L] | MIC [2] [mg/L] | MIC (Pseudomonas aeruginosa) [mg/L] | Activity (Candida albicans) | MIC (Staphylococcus aureus) [mg/L] | MIC (Escherichia coli) [mg/L] | Activity [1] | GI50 (MCF7) [mg/L] | Activity (Pseudomonas aeruginosa) | GI50 (SF-268) [mg/L] | GI50 (NCI-H460) [mg/L] | Activity (Staphylococcus aureus) | Activity (Escherichia coli) | Activity (Klebsiella pneumoniae) | Activity [2] | Activity (MCF7) | Activity (SF-268) | Activity (NCI-H460) |
| --- | --- | --- | --- | --- | --- | --- | --- | --- | --- | --- | --- | --- | --- | --- | --- | --- | --- | --- | --- |
| CN[C@@H]1[C@H](O[C@H]2[C@H](O[C@H]3[C@H](O)[C@@H](O)[C@H](N=C(N)N)[C@@H](O)[C@@H]3N=C(N)N)O[C@@H](C)[C@]2(O)C=O)O[C@@H](CO)[C@H](O)[C@H]1O.CN[C@@H]1[C@H](O[C@H]2[C@H](O[C@H]3[C@H](O)[C@@H](O)[C@H](N=C(N)N)[C@@H](O)[C@@H]3N=C(N)N)O[C@@H](C)[C@]2(O)C=O)O[C@@H](CO)[C@H](O)[C@H]1O.O=S(=O)(O)O.O=S(=O)(O)O.O=S(=O)(O)O [STREPTOMYCIN SULFATE] | 3.12 | 3.12 | 12.5 | 1.56 | inactive | 12.5 | 6.25 | – | – | – | – | – | – | – | – | – | – | – | – |
| CC(C)=CCC[C@]1(C)Oc2c(c(O)cc(O)c2C(=O)c2ccccc2)C[C@@H]1O | 25 (≈ 65.4 µM) | – | 25 (≈ 65.4 µM) | – | inactive | – | – | inactive | 6.8 (≈ 17.8 µM) | inactive | 5.6 (≈ 14.6 µM) | 6.5 (≈ 17 µM) | inactive | inactive | – | – | – | – | – |
| C=C(CCC=C(C)C)[C@H](O)Cc1c(O)cc(O)c(C(=O)c2ccccc2)c1O | – | – | – | – | – | – | – | – | 6.7 (≈ 17.5 µM) | – | 6.5 (≈ 17 µM) | 7.8 (≈ 20.4 µM) | – | – | – | – | – | – | – |
| CC1(C)CCC[C@]2(C)Oc3c(c(O)cc(O)c3C(=O)c3ccccc3)C[C@@H]12 | 6.25 (≈ 17.1 µM) | 12.5 (≈ 34.1 µM) | 6.25 (≈ 17.1 µM) | 12.5 (≈ 34.1 µM) | inactive | 12.5 (≈ 34.1 µM) | – | – | 1.8 (≈ 4.91 µM) | – | 1.7 (≈ 4.64 µM) | 2.1 (≈ 5.73 µM) | – | inactive | – | – | – | – | – |
| COc1cccc2c1C(=O)c1c(O)c3c(c(O)c1C2=O)C[C@@](O)(C(=O)CO)C[C@@H]3O[C@H]1C[C@H](N)[C@H](O)[C@H](C)O1 [DOXORUBICIN] | – | – | – | – | – | – | – | – | 0.38 (≈ 0.699 µM) | – | 0.5 (≈ 0.92 µM) | 0.42 (≈ 0.773 µM) | – | – | – | – | – | – | – |
| C[C@@H]1[C@H](O)[C@@H](C)/C=C/C=C/C=C/C=C/C=C/C=C/C=C/[C@H](O[C@@H]2O[C@H](C)[C@@H](O)[C@H](N)[C@@H]2O)C[C@@H]2O[C@](O)(C[C@@H](O)C[C@@H](O)[C@H](O)CC[C@@H](O)C[C@@H](O)CC(=O)O[C@H]1C)C[C@H](O)[C@H]2C(=O)O | – | – | – | – | – | – | – | inactive | – | inactive | – | – | inactive | inactive | inactive | inactive | – | – | – |
| C=C(C)[C@H](O)CC/C(C)=C/Cc1c(O)cc(O)c(C(=O)c2ccccc2)c1O | – | – | – | – | – | – | – | – | – | – | – | – | – | – | – | – | inactive | inactive | inactive |
| CC(C)=CCC/C(C)=C/Cc1c(O)cc(O)c(C(=O)c2ccccc2)c1O | – | – | 50 (≈ 136 µM) | – | inactive | – | – | inactive | – | inactive | – | – | inactive | inactive | inactive | – | inactive | inactive | inactive |
| CC(C)=CCC/C(C)=C/COc1cc(O)c(C(=O)c2ccccc2)c(O)c1 | – | – | 12.5 (≈ 34.1 µM) | – | inactive | 12.5 (≈ 34.1 µM) | – | inactive | 4.8 (≈ 13.1 µM) | inactive | 2 (≈ 5.46 µM) | 4.4 (≈ 12 µM) | – | inactive | inactive | – | – | – | – |
